Source: BindingDB's records for doi:10.1021/jm960153q (Rhône-Poulenc Rorer, 1996)

Assays:
[1] = Concentration at which one-half of the maximum Low density lipoprotein receptor is upregulated in HepG2 cells
[2] = molecular target: Low-density lipoprotein receptor (Homo sapiens, UniProt P01130); assay: Concentration at which one-half the maximum Low density lipoprotein receptor up-regulation is observed in HepG2 cells
How it was run: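 HepG2 cells in 96-well plates at 10 000 cells/well, grown 3 days to 80% confluence. Compounds added in DMEM with 1% BSA for 24 h at several concentrations. Formaldehyde-fixed cells probed with MAC-C7 (0.5 µg/mL, 60 min, 4 °C), then alkaline phosphatase-linked anti-mouse IgG, then fluorogenic substrate. EC50 is the concentration giving half-maximal upregulation, determined only when upregulation at 3 µM exceeded 40%. Five replicates.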

Low-density lipoprotein receptor, sequence (P01130 whole entry): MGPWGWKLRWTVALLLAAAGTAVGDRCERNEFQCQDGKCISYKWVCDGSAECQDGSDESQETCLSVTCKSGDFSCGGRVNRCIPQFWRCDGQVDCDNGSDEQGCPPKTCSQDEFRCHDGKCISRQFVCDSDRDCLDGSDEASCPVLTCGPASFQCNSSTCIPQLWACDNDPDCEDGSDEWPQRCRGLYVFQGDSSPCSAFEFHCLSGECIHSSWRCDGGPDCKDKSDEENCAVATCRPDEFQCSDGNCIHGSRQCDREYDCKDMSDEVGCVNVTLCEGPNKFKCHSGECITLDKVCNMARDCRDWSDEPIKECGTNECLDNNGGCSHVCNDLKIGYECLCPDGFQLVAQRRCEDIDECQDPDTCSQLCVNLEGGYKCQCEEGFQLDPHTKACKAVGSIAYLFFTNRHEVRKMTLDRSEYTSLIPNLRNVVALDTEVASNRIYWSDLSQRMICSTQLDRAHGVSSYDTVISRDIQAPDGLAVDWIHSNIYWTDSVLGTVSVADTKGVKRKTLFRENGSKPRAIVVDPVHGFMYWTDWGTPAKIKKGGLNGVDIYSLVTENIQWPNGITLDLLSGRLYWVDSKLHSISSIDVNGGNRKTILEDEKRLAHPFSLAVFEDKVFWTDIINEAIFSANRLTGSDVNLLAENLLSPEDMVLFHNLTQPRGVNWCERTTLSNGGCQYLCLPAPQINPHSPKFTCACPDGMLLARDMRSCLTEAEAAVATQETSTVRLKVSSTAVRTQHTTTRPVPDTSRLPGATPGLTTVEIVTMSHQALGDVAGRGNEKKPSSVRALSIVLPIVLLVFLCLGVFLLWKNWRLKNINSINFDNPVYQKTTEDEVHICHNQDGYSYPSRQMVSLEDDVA

## Cc1ccc(NC(=O)CCC2CCCCC2)cc1NC(=O)c1ccc(N)cc1 [4-Amino-N-[5-(3-cyclohexyl-propionylamino)-2-methyl-phenyl]-benzamide]
[1]
  EC50: 3800 nM

## Cc1ccc(NC(=O)CCC2CCCCC2)cc1-c1nc2ccc(O)cc2[nH]1 [3-Cyclohexyl-N-[3-(5-hydroxy-1H-benzoimidazol-2-yl)-4-methyl-phenyl]-propionamide]
[1]
  EC50: 700 nM

## Cc1ccc(NC(=O)CCC2CCCCC2)cc1/C=C(\C#N)c1ccc2c(c1)OCO2 [N-[3-((Z)-2-Benzo[1,3]dioxol-5-yl-2-cyano-vinyl)-4-methyl-phenyl]-3-cyclohexyl-propionamide]
[1]
  EC50: 700 nM

## Cc1ccc(NC(=O)CCC2CCCCC2)cc1NC(=O)c1cccnc1 [N-[5-(3-Cyclohexyl-propionylamino)-2-methyl-phenyl]-nicotinamide]
[1]
  EC50: 1200 nM

## Cc1ccc(NC(=O)CCC2CCCCC2)cc1NC(=O)c1cccc(O)c1 [N-[5-(3-Cyclohexyl-propionylamino)-2-methyl-phenyl]-3-hydroxy-benzamide]
[1]
  EC50: 2000 nM

## Cc1ccc(NC(=O)CCC2CCCCC2)cc1NC(=O)c1ccc(CO)cc1 [N-[5-(3-Cyclohexyl-propionylamino)-2-methyl-phenyl]-4-hydroxymethyl-benzamide]
[1]
  EC50: 7600 nM

## Cc1ccc(C(=O)NCCC2CCCCC2)cc1NC(=O)c1ccc(O)cc1 [N-(2-Cyclohexyl-ethyl)-3-(4-hydroxy-benzoylamino)-4-methyl-benzamide]
[1]
  EC50: 2000 nM

## Cc1ccc(NC(=O)CCC2CCCCC2)cc1NC(=O)c1ccc(O)cc1 [N-[5-(3-Cyclohexyl-propionylamino)-2-methyl-phenyl]-4-hydroxy-benzamide]
[1]
  EC50: 1700 nM

## CC(=O)Oc1ccc(C(=O)Nc2cc(NC(=O)CCC3CCCCC3)ccc2C)cc1 [Acetic acid 4-[5-(3-cyclohexyl-propionylamino)-2-methyl-phenylcarbamoyl]-phenyl ester]
[1]
  EC50: 2500 nM

## Cc1ccc(NC(=O)CCC2CCCCC2)cc1NC(=O)c1ccccc1 [N-[5-(3-Cyclohexyl-propionylamino)-2-methyl-phenyl]-benzamide]
[1]
  EC50: 2000 nM

## Cc1ccc(NC(=O)CCC2CCCCC2)cc1C(=O)Nc1ccc(O)cc1 [5-(3-Cyclohexyl-propionylamino)-N-(4-hydroxy-phenyl)-2-methyl-benzamide]
[1]
  EC50: 7000 nM

## Cc1ccc(C(=O)CCCC2CCCCC2)cc1NC(=O)c1cccnc1 [N-[5-(4-Cyclohexyl-butyryl)-2-methyl-phenyl]-nicotinamide]
[2]
  EC50: 2000 nM

## Cc1ccc(NC(=O)CCC2CCCCC2)cc1-c1nc2ccccc2[nH]1 [N-[3-(1H-Benzoimidazol-2-yl)-4-methyl-phenyl]-3-cyclohexyl-propionamide]
[1]
  EC50: 1300 nM

## Cc1ccc(NC(=O)CCCC2CCCCC2)cc1NC(=O)c1ccc(O)cc1 [N-[5-(4-Cyclohexyl-butyrylamino)-2-methyl-phenyl]-4-hydroxy-benzamide]
[1]
  EC50: 4000 nM

## Cc1ccc2nc(-c3cc(NC(=O)CCC4CCCCC4)ccc3C)[nH]c2c1 [3-Cyclohexyl-N-[4-methyl-3-(5-methyl-1H-benzoimidazol-2-yl)-phenyl]-propionamide]
[1]
  EC50: 1300 nM

## Cc1ccc(NC(=O)CCC2CCCCC2)cc1/C=C(\C#N)c1cccnc1 [N-[3-((Z)-2-Cyano-2-pyridin-3-yl-vinyl)-4-methyl-phenyl]-3-cyclohexyl-propionamide]
[1]
  EC50: 1000 nM
